From ChEMBL document CHEMBL1122954, “Synthesis and antiallergic activity of some quinolinones and imidazoquinolinones” (1985)

Assays:
Type in all cases: functional
Rattus norvegicus [1] = assay: Percentage normal weight gain when dosed at 200 mg/kg on day one of the 2-week study in rat
Summary of the method: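 Male Sprague-Dawley rats, fasted 16 h, given a single oral dose in 0.1% Methocel; controls got vehicle. Groups of 8–10, weighed daily at about the same time over 2 weeks. Gain over the first 4 days compared with expected gain from standard growth charts for age and strain. Mean % of normal weight gain ± standard error.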

Rattus norvegicus [2] = assay: Antiallergic activity by rat passive cutaneous anaphylaxis (PCA) assay when administered perorally at dose 100 mg/kg; details: route oral
Rattus norvegicus [3] = assay: Antiallergic activity determined by rat passive cutaneous anaphylaxis (PCA) assay when administered intraperitoneally at dose 60 mg/kg; details: route intraperitoneal

SMILES: COC(=O)c1cc(=O)c2cccc3ncn1c32
- Normal weight gain (Rattus norvegicus [1]): 68%
- Activity (Rattus norvegicus [2]): 1
- Activity (Rattus norvegicus [3]): 16

SMILES: COC(=O)c1cc(O)c2cccc([N+](=O)[O-])c2n1
- Normal weight gain (Rattus norvegicus [1]): 104%
- Activity (Rattus norvegicus [2]): 8
- Activity (Rattus norvegicus [3]): 66

SMILES: COC(=O)c1cc(O)c2cccc(N)c2n1
- Normal weight gain (Rattus norvegicus [1]): 100%
- Activity (Rattus norvegicus [2]): 3
- Activity (Rattus norvegicus [3]): 10

SMILES: CCOC(=O)c1cnc2c(NC=O)cccc2c1O
- Normal weight gain (Rattus norvegicus [1]): -26%
- Activity (Rattus norvegicus [2]): 76
- Activity (Rattus norvegicus [3]): 67

SMILES: O=C([O-])c1cc(=O)c2c(OCC(O)COc3cccc4oc(C(=O)[O-])cc(=O)c34)cccc2o1.[Na+].[Na+] [CROMOLYN SODIUM]
- Activity (Rattus norvegicus [2]): 2
- Activity (Rattus norvegicus [3]): 100

SMILES: CCOC(=O)c1cn2cnc3cc(C)cc(c1=O)c32
- Activity (Rattus norvegicus [2]): 70
- Activity (Rattus norvegicus [3]): 3

SMILES: CCOC(=O)c1cnc2c(N)cc(C)cc2c1O
- Activity (Rattus norvegicus [3]): -2

SMILES: CCOC(=O)c1cnc2c([N+](=O)[O-])cccc2c1O
- Normal weight gain (Rattus norvegicus [1]): 106%
- Activity (Rattus norvegicus [2]): -2
- Activity (Rattus norvegicus [3]): 13

SMILES: O=CNc1cccc2c(O)c(C(=O)O)cnc12
- Activity (Rattus norvegicus [2]): 0
- Activity (Rattus norvegicus [3]): 62

SMILES: CCO/C(C)=N/c1cccc2c(O)cc(C(=O)OC)nc12
- Activity (Rattus norvegicus [3]): 24

SMILES: O=CNc1cccc2c(O)cc(C(=O)O)nc12
- Activity (Rattus norvegicus [2]): 16
- Activity (Rattus norvegicus [3]): 91

SMILES: CCOC(=O)c1cn2c(C)nc3cccc(c1=O)c32
- Normal weight gain (Rattus norvegicus [1]): -49%
- Activity (Rattus norvegicus [2]): 83
- Activity (Rattus norvegicus [3]): 95

SMILES: CCOC(=O)c1cnc2c(N)cccc2c1O
- Normal weight gain (Rattus norvegicus [1]): 86%
- Activity (Rattus norvegicus [3]): 19

SMILES: CCOC(=O)c1cn2cnc3cccc(c1=O)c32
- Normal weight gain (Rattus norvegicus [1]): -6%
- Activity (Rattus norvegicus [2]): 70
- Activity (Rattus norvegicus [3]): 100
